The source of these data is ChEMBL document CHEMBL1132618, “Cytotoxicity of (2,2':6',2''-terpyridine)platinum(II) complexes to Leishmania donovani, Trypanosoma cruzi, and Trypanosoma brucei” (J Med Chem, 1999).

In assay [1] the test system is Trypanosoma cruzi. Kind of assay: Antiparasitic activity against Trypanosoma cruzi for % inhibition at 3 uM concentration T/+ means the compound was toxic to macrophages but parasites still present. The format is functional, organism-based. A digest of the protocol:
(§1)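 T. cruzi Y strain (MHOM/BR/00/Y) trypomastigotes from MDCK cells infect CD1 mouse peritoneal macrophages at 5:1 in RPMI 1640 + 10% hiFCS, 37 °C, 5% CO2. Compound exposure is a 3-fold dilution series from 30 μM, quadruplicate, 3 days. Read-out is the proportion of infected cells after methanol fixation and Giemsa staining, versus untreated cultures. ED50 is derived by linear regression.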

The subject of assay [2] is Trypanosoma cruzi. Description: Antiparasitic activity against Trypanosoma cruzi for % inhibition at 10 uM concentration T/+ means the compound was toxic to macrophages but parasites still present. The class given is functional, organism-based. The essentials: as §1
For assay [3], the system named is Trypanosoma brucei. Description: Compound was tested for antiparasitic activity caused against Trypanosoma brucei for percentage inhibition at 1 uM concentration. The class given is functional, organism-based. The essentials:
(§2)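 T. brucei S427 bloodstream trypomastigotes are grown in HMI-18 + 20% hiFCS at 37 °C, 5% CO2. Compound exposure is a 3-fold dilution series from 30 μM, triplicate cultures, 72 h. Read-out is an MTT-based cytotoxicity assay, or Coulter counting of cells/mL in the dose-range screen. ED50 is derived by linear regression of dose-response.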

Assay [4] concerns Trypanosoma brucei. Kind of assay: Antiparasitic activity against Trypanosoma brucei, percentage inhibition at 30 uM concentration. The format is functional, organism-based. The essentials:
as §2

For assay [5], the system named is Trypanosoma cruzi. Description: Antiparasitic activity against Trypanosoma cruzi for % inhibition at 30 uM concentration T/+ means the compound was toxic to macrophages but parasites still present. The class given is functional, organism-based. A digest of the protocol:
as §1

Assay [6] deals with Trypanosoma cruzi. Description: Compound was tested for antiparasitic activity caused against Trypanosoma cruzi for effective dose for 50% activity.
Assay [7] deals with Leishmania donovani. Kind of assay: Compound was tested for antiparasitic activity caused against Leishmania donovani for percentage inhibition at 3 uM concentration. The class given is functional, organism-based. A digest of the protocol: (§3)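 L. donovani MHOM/ET/67/L82 amastigotes from golden hamster spleen infect CD1 mouse peritoneal macrophages at 10:1 in RPMI 1640 + 10% hiFCS, 37 °C, 5% CO2. Compound exposure is a 3-fold dilution series from 30 μM, quadruplicate cultures, 5 days, with medium + drug replaced once. Cells are methanol-fixed and Giemsa-stained, and the proportion of infected cells is compared with untreated cultures. ED50 is derived by linear regression.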

Assay [8] concerns Leishmania donovani. Kind of assay: Antiparasitic activity against Leishmania donovani for % inhibition at 30 uM concentration T/100 means the compound was toxic to macrophages but more toxic to parasites that is none present, 100% inhibition. The class given is functional, organism-based. The essentials: as §3
In assay [9] the test system is Trypanosoma brucei. Kind of assay: Antiparasitic activity against Trypanosoma brucei, percentage inhibition at 10 uM concentration. The class given is functional, organism-based. The essentials: as §2
Assay [10] relates to Leishmania donovani. Kind of assay: Antiparasitic activity against Leishmania donovani for % inhibition at 10 uM concentration T/100 means the compound was toxic to macrophages but more toxic to parasites that is none present, 100% inhibition. The class given is functional, organism-based. A digest of the protocol: as §3
Assay [11] relates to Trypanosoma brucei. Description: Antiparasitic activity caused against Trypanosoma brucei for percentage inhibition at 3 uM concentration. The format is functional, organism-based. A digest of the protocol:
as §2

For orientation: inhibition means how much of the control response was suppressed. On to “(2,2':6',2''-terpyridine)platinum (II) complex”, for which the inhibition result was “toxic to macrophages but parasites still present” with Trypanosoma cruzi [1]; “toxic to macrophages but parasites still present” in the assay with Trypanosoma cruzi [2]; 100% in the assay with Trypanosoma brucei [3]; 100% with Trypanosoma brucei [4]; “toxic to macrophages but parasites still present” with Trypanosoma cruzi [5]; 99.8% in the assay with Leishmania donovani [7]. For the same substance, the inhibition entry in the assay on Leishmania donovani [8] is “Total inhibition”; in the assay with Trypanosoma brucei [9], 100%; in the assay on Leishmania donovani [10] it was “Total inhibition”; in the assay on Trypanosoma brucei [11], 100%. The same substance had an ED50 in the assay on Trypanosoma cruzi [6] of 4 µM.
